According to paper PMC12272725 (Chemical Science, 2025):
Read-outs that look alike come from different tables or passages of the source.

Key:
Format in all cases: cell-based, human
A549 cells [1] = test system: A549 cells
In short: (§1)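 Human cells (A549 lung cancer, RPE-1 non-cancerous epithelial) were incubated with test compound for 4 h, the medium was replaced, and the cells were either irradiated or kept dark, then incubated a further 48 h. Viability was read by resazurin. Irradiation was 510 nm for 10 min (non-extended BODIPYs) or 645 nm (extended BODIPYs). IC50 was found dark and irradiated. […]. PPIX was the positive control.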

RPE-1 cells = test system: RPE-1 cells
In short: as §1

A549 cells [2] = assay: Intracellular total ROS generation, DCFH trap, A549 cells; settings: A549, 5 μM, 645 nm for 1 h
In short: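 A549 cells were loaded with the total-ROS trap dichlorodihydrofluorescein (DCFH) and test compound, then irradiated at 645 nm for 1 h at 37 °C. The trap's fluorescence gave intracellular ROS generation. DCFH alone was the control.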

[3] = read-out: IC50 upon 645 nm irradiation, 645 nm for 1 h (9.00 J/cm2)

## C=CC1=C(C)c2cc3[nH]c(cc4nc(cc5[nH]c(cc1n2)c(C)c5CCC(=O)O)C(CCC(=O)O)=C4C)c(C)c3C=C [PPIX]
A549 cells [1]; 510 nm for 10 min
  Phototoxicity index: 220 ± 30
A549 cells [1]; 645 nm for 1 h
  Phototoxicity index: 111 ± 4
A549 cells [1]; [3]
  IC50: 0.9 ± 0.03 µM
RPE-1 cells; 510 nm for 10 min
  Phototoxicity index: 350 ± 120
RPE-1 cells; 645 nm for 1 h
  Phototoxicity index: 360 ± 160
RPE-1 cells; read-out: IC50 in the dark, dark, Table 3 (645 nm series)
  IC50: > 100 µM
RPE-1 cells; read-out: IC50 upon 510 nm irradiation, 510 nm for 10 min (2.44 J/cm2)
  IC50: 0.3 ± 0.1 µM
RPE-1 cells; [3]
  IC50: 0.3 ± 0.1 µM
A549 cells [2]
  Intracellular ROS generation: elevated above control
